The record followed here is ChEMBL document CHEMBL1121967 (J Med Chem, 1982).

“And” between values parts separate entries of the source, which are not always exact repeats. Equal entries are not always repeated. The source made the active and inactive calls. The rule behind the calls is not given here. Residues, ends and D or L forms follow the SMILES beside them. Bounds are passed on as bounds.

Holding throughout (assay type): functional
The species named for experiment [1] is Cavia porcellus. Briefly: Concentration producing 50% of the maximum effect was tested in guinea pig ileum. As to conditions: read-out: ED50 (the source's name). In short, it runs like this:
(§1)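 Isolated helical strips of rabbit mesenteric vein, longitudinal strips of guinea pig ileum, or helical strips of guinea pig trachea, held in 10-mL baths of Krebs' solution at 37 °C gassed with 95% O2/5% CO2. Isometric tension recorded. Cumulative agonist concentrations 10⁻¹⁰ to 10⁻⁵ M. pD2 is -log concentration giving 50% of the compound's own maximum. Intrinsic activity is a fraction of SP's, and affinity is relative to SP. Values come from 10-12 determinations.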

The species named for experiment [2] is Cavia porcellus. Briefly: Relative affinity was determined with substance P(SP) in guinea pig ileum. The method, boiled down: as §1
Experiment [3] is filed under the species Cavia porcellus. Briefly: Concentration producing 50% of the maximum effect was tested in guinea pig trachea. As to conditions: read-out: ED50 (the source's name). The method, boiled down: as §1
The species entered for experiment [4] is Oryctolagus cuniculus. Briefly: Negative log of the concentration producing 50% of the maximum effect was measured in Rabbit mesenteric vein. In short, it runs like this:
as §1

Experiment [5] is filed under the species Oryctolagus cuniculus. Briefly: Relative affinity was determined with substance P(SP) in Rabbit mesenteric vein. The method, boiled down:
as §1

The species named for experiment [6] is Cavia porcellus. Briefly: The intrinsic activity was measured in guinea pig ileum. In short, it runs like this:
as §1

The species entered for experiment [7] is Oryctolagus cuniculus. Briefly: The intrinsic activity was measured in Rabbit mesenteric vein. As to conditions: for Kb: read-out: pA2 (converted). The method, boiled down: as §1
For experiment [8], the species on record is Cavia porcellus. Briefly: Relative affinity was determined with substance P(SP) in guinea pig trachea. In short, it runs like this:
as §1

The species named for experiment [9] is Oryctolagus cuniculus. Briefly: Concentration producing 50% of the maximum effect was tested in Rabbit mesenteric vein. In short, it runs like this:
as §1

Experiment [10] is filed under the species Cavia porcellus. Briefly: Negative log of the concentration producing 50% of the maximum effect was measured in guinea pig trachea. The method, boiled down: as §1
Experiment [11] is filed under the species Cavia porcellus. Briefly: The intrinsic activity was measured in guinea pig trachea. The method, boiled down: as §1
Experiment [12] is filed under the species Cavia porcellus. Briefly: Negative log of the concentration producing 50% of the maximum effect was measured in guinea pig ileum. To be noted: for Kb: Cavia porcellus, Ileum, read-out: pA2 (converted). In short, it runs like this: as §1
Experiment [13] is filed under the species Cavia porcellus. Briefly: Negative log of the concentration producing 50% of the maximum effect was measured in guinea pig ileum as pA2-pA10.
For experiment [14], the species on record is Oryctolagus cuniculus. Briefly: Negative log of the concentration producing 50% of the maximum effect was measured in Rabbit mesenteric vein as pA2-pA10.
The species named for experiment [15] is Cavia porcellus. Briefly: Concentration producing 50% of the maximum effect was tested in guinea pig trachea; inactive. In short, it runs like this:
as §1

Experiment [16] is filed under the species Cavia porcellus. Briefly: Concentration producing 50% of the maximum effect was tested in guinea pig ileum; inactive. The method, boiled down: as §1

With `CSCC[C@H](NC(=O)[C@H](CC(C)C)NC(=O)CNC(=O)[C@H](Cc1ccccc1)NC(=O)[C@H](Cc1ccccc1)NC(=O)[C@@H](N)CCC(N)=O)C(N)=O` (H-QFFGLM-NH2), the EC50 in the experiment listed under Cavia porcellus [1] stood at 0.0012 µM; in the experiment listed under Cavia porcellus [3], 0.034 µM. Besides, the values for the RA in the experiment listed under Cavia porcellus [2], in the experiment listed under Oryctolagus cuniculus [5] and in the experiment listed under Cavia porcellus [8] were 146, 33 and 507, respectively. Moreover, the pD2 in the experiment listed under Oryctolagus cuniculus [4] stood at 7.1; in the experiment listed under Cavia porcellus [10] it was 7.46; in the experiment listed under Cavia porcellus [12], 8.91. Besides, the values for the Intrinsic actvity in the experiment filed under Cavia porcellus [6] and in the experiment listed under Cavia porcellus [11] were 1 and 1.25, respectively. Besides, in the experiment filed under Oryctolagus cuniculus [7], the Activity turned out to be 1. The same molecule had an ED50 in the experiment listed under Oryctolagus cuniculus [9] of 0.08 µM.
In the case of `CSCC[C@H](NC(=O)[C@H](CC(C)C)NC(=O)[C@H](Cc1c[nH]c2ccccc12)NC(=O)[C@H](Cc1ccccc1)NC(=O)[C@H](Cc1ccccc1)NC(=O)[C@@H](N)CCCN=C(N)N)C(N)=O` (H-RFFWLM-NH2), the values for the EC50 in the experiment listed under Cavia porcellus [1] and in the experiment filed under Cavia porcellus [3] were 1.3 µM and 0.86 µM, respectively. Further, the RA stood at 0.1 in the experiment filed under Cavia porcellus [2], 2.7 in the experiment listed under Oryctolagus cuniculus [5] and 20.3 in the experiment filed under Cavia porcellus [8]. For the same molecule, the pD2 in the experiment listed under Oryctolagus cuniculus [4] was 6; in the experiment filed under Cavia porcellus [10], 6.06; in the experiment filed under Cavia porcellus [12], 5.88. The same molecule gave an ED50 in the experiment listed under Oryctolagus cuniculus [9] of 0.97 µM.
On to `CSCC[C@H](NC(=O)[C@H](CC(C)C)NC(=O)CNC(=O)[C@H](Cc1ccccc1)NC(=O)[C@H](Cc1c[nH]c2ccccc12)NC(=O)[C@@H](N)CCCN=C(N)N)C(N)=O` (H-RWFGLM-NH2), for which the EC50 in the experiment filed under Cavia porcellus [1] came to 0.25 µM; in the experiment filed under Cavia porcellus [3], 6.6 µM. Moreover, the RA is 0.7 in the experiment filed under Cavia porcellus [2], 0.9 in the experiment filed under Oryctolagus cuniculus [5] and 2.8 in the experiment listed under Cavia porcellus [8]. Besides, the pD2 was 5.56 in the experiment filed under Oryctolagus cuniculus [4], 5.18 in the experiment listed under Cavia porcellus [10] and 6.6 in the experiment listed under Cavia porcellus [12]. This molecule also returned an Intrinsic actvity in the experiment filed under Cavia porcellus [6] of 0.9. This molecule also returned an ED50 in the experiment listed under Oryctolagus cuniculus [9] of 2.7 µM.
Regarding `CSCC[C@H](NC(=O)[C@H](CC(C)C)NC(=O)[C@H](Cc1c[nH]c2ccccc12)NC(=O)[C@H](Cc1ccccc1)NC(=O)[C@H](Cc1ccccc1)NC(=O)[C@H](CCC(N)=O)NC(=O)[C@H](CCC(N)=O)NC(=O)[C@@H]1CCCN1C(=O)[C@H](CCCCN)NC(=O)[C@@H]1CCCN1C(=O)[C@@H](N)CCCN=C(N)N)C(N)=O`, the Kb in the experiment filed under Cavia porcellus [12] was 21.4 µM. In addition, the “pA2 minus pA10 difference” value in the experiment listed under Cavia porcellus [13] came out at 0.45.
Take `CSCC[C@H](NC(=O)[C@H](CC(C)C)NC(=O)CNC(=O)[C@H](Cc1c[nH]c2ccccc12)NC(=O)[C@H](Cc1ccccc1)NC(=O)[C@@H](N)CCCN=C(N)N)C(N)=O` (H-RFWGLM-NH2): the EC50 came out at 0.36 µM in the experiment filed under Cavia porcellus [1] and 4.2 µM in the experiment listed under Cavia porcellus [3]. Also, the RA in the experiment filed under Cavia porcellus [2] came out at 0.5; in the experiment listed under Cavia porcellus [8], 4.2. This molecule yielded an Intrinsic actvity in the experiment filed under Cavia porcellus [6] of 0.9. For the same molecule, the pD2 was 5.38 in the experiment filed under Cavia porcellus [10] and 6.44 in the experiment listed under Cavia porcellus [12]. In the experiment filed under Cavia porcellus [11], this molecule came in with an Activity of 0.5.
`CSCC[C@H](NC(=O)[C@H](Cc1c[nH]c2ccccc12)NC(=O)CNC(=O)[C@H](Cc1ccccc1)NC(=O)[C@H](Cc1ccccc1)NC(=O)[C@@H](N)CCCN=C(N)N)C(N)=O` (H-RFFGWM-NH2) came in with an Activity in the experiment listed under Oryctolagus cuniculus [14] of 0.69. The molecule further displayed an RA in the experiment listed under Oryctolagus cuniculus [5] of less than 0.1. For the same molecule, the Kb in the experiment listed under Oryctolagus cuniculus [7] is 11 µM; in the experiment listed under Cavia porcellus [12] it was 9.77 µM. Also, the ED50 result in the experiment listed under Cavia porcellus [15] and in the experiment listed under Cavia porcellus [16] was “inactive” each time. Also, in the experiment filed under Cavia porcellus [13], the “pA2 minus pA10 difference” value was determined as 0.82.
Broadly, the pA2 is a measure of antagonist potency on a negative log scale. The molecule `CSCC[C@H](NC(=O)[C@H](CC(C)C)NC(=O)[C@H](Cc1c[nH]c2ccccc12)NC(=O)[C@H](Cc1ccccc1)NC(=O)[C@H](Cc1c[nH]c2ccccc12)NC(=O)[C@H](CCC(N)=O)NC(=O)[C@H](CCC(N)=O)NC(=O)[C@@H]1CCCN1)C(N)=O` (H-PQQWFWLM-NH2) gave a pA2-pA10 in the experiment listed under Oryctolagus cuniculus [4] of 1. The molecule also yielded an RA in the experiment filed under Oryctolagus cuniculus [5] of less than 0.1. In addition, the Kb in the experiment filed under Oryctolagus cuniculus [7] is 2.24 µM. For the same molecule, the ED50 entry in the experiment listed under Cavia porcellus [15] and in the experiment filed under Cavia porcellus [16] was “inactive” in each case. In addition, in the experiment filed under Cavia porcellus [12], the pA2 is 5.65 and 5.96. Also, in the experiment listed under Cavia porcellus [13], the “pA2 minus pA10 difference” value was 1 and 1.01.
